Assay [1] concerns the target Kelch-like ECH-associated protein 1/Nuclear factor erythroid 2-related factor 2 (Mus musculus) (UniProt Q60795+Q9Z2X8). The assay can be described thus: Activation of Keap1/Nrf2/ARE pathway in mouse Hepa-1c1c7 cells assessed as double induction of NQO1 specific activity after 48 hrs by bicinchoninic acid assay. The format is cell-based. The gist of the method: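 Hepa1c1c7 cells, 10000 per well, grown 24 h, then exposed to increasing concentrations for 48 h. Lysed; protein by BCA assay; NQO1 specific activity measured. CD = concentration doubling NQO1 specific activity, used as inducer potency. Eight replicate wells per concentration; SD 5–10%.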

The target of assay [2] is T1, Nitric oxide synthase, inducible (Mus musculus, UniProt P29477).
T1 sequence (P29477 whole entry): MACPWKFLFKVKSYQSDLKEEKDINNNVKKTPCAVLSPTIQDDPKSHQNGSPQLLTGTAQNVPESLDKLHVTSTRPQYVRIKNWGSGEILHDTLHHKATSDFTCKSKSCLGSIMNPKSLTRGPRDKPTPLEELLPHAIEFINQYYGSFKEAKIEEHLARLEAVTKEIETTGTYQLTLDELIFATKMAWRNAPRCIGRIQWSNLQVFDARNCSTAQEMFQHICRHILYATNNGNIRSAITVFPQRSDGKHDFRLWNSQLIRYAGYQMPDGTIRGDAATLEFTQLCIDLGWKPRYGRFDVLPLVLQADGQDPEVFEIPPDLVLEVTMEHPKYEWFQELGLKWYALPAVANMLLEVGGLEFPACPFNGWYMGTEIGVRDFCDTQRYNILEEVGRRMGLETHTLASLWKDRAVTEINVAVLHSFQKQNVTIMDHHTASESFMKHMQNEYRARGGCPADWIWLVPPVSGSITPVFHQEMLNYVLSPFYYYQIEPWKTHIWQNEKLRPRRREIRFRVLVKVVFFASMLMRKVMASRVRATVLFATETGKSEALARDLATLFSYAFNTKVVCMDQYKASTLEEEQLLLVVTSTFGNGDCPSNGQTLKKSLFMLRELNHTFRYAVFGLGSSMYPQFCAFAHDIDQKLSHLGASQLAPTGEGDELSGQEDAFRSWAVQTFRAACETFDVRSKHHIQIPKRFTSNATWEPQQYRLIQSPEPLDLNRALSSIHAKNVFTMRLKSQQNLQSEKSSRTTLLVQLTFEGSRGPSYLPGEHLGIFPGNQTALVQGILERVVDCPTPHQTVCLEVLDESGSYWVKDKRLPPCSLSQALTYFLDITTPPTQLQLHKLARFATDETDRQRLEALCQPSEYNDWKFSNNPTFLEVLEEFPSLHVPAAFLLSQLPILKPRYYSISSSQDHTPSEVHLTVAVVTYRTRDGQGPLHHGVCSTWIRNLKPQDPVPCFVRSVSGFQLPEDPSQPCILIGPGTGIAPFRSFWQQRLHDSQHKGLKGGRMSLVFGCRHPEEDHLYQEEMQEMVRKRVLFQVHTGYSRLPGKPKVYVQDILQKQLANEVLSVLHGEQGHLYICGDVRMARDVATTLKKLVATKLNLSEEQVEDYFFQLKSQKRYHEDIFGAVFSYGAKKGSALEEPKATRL
The assay can be described thus: Inhibition of iNOS in LPS-stimulated mouse RAW264.7 cells assessed as inhibition of nitric oxide production after 48 hrs by Griess assay. In kind it is cell-based.

Kelch-like ECH-associated protein 1/Nuclear factor erythroid 2-related factor 2 (Mus musculus), sequence (Q60795 whole entry, looked up): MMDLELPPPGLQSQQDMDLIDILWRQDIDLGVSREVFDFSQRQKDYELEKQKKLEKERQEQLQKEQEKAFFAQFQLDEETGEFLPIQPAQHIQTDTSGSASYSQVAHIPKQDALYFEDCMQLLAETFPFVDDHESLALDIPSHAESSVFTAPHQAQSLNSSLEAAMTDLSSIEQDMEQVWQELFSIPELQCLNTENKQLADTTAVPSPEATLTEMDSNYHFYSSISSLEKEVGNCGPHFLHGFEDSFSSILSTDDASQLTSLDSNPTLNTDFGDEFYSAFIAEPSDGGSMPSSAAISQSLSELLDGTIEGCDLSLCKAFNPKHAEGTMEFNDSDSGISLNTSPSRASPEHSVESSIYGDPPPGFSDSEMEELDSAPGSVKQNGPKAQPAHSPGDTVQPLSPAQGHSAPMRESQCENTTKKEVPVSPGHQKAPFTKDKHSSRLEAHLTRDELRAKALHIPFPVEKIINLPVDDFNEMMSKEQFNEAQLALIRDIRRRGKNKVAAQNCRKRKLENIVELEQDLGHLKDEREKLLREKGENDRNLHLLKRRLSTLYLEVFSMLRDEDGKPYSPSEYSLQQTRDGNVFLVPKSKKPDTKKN
Kelch-like ECH-associated protein 1/Nuclear factor erythroid 2-related factor 2 (Mus musculus), sequence (Q9Z2X8 whole entry, looked up): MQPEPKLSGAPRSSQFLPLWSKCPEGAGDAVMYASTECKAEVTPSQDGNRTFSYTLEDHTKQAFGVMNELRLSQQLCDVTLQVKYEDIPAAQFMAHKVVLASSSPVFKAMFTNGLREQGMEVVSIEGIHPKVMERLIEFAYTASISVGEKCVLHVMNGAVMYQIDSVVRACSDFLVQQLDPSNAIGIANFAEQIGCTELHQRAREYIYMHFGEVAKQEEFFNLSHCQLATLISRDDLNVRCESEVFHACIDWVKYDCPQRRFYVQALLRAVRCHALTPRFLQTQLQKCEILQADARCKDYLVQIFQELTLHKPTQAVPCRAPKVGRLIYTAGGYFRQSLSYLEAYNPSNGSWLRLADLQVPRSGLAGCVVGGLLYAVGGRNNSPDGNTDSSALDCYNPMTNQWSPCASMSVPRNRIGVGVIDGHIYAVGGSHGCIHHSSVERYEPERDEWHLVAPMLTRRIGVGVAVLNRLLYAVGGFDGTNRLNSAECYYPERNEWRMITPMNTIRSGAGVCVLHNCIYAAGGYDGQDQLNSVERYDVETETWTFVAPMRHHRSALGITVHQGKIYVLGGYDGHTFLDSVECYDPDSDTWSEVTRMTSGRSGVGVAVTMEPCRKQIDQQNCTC

Turning to `C#CC1(C=C)C=CC(=O)C(C#N)=C1` (stereo not drawn), in assay [1], the CD worked out at 20 nM. Also, the IC50 – broadly, the point on the concentration scale where inhibition reaches its midpoint – in assay [2] (raw264.7) was 16 nM.

`C#CC12C=C(C#N)C(=O)C=C1c1c(C)cccc1CC2` (stereo not drawn): in assay [1], the CD is 1800 nM. In addition, the IC50 in assay [2] (raw264.7) stood at 940 nM.

Regarding `C#CC12C=C(C#N)C(=O)C=C1c1c(Cl)cccc1C2` (stereo not drawn), in assay [1], the CD was found to be 130 nM. Moreover, the IC50 in assay [2] (raw264.7) worked out at 800 nM.

On to `C#CC1(C)C=CC(=O)C(C#N)=C1` (stereo not drawn), for which the CD in assay [1] amounted to 21 nM. In assay [2] (raw264.7), the IC50 was 18 nM.

On to `C#C[C@]12C=C(C#N)C(=O)C=C1[C@@]1(C)C=C(C#N)C(=O)C(C)(C)[C@@H]1CC2` (racemic), for which, in assay [1], the CD was found to be 0.9 nM. Also, in assay [2] (raw264.7), the IC50 turned out to be 1 nM.

As to `C#CC12C=C(C#N)C(=O)C=C1c1c(Cl)cccc1CC2` (stereo not drawn), the CD in assay [1] came out at 900 nM.

As for `C#CC12C=C(C#N)C(=O)C=C1c1ccccc1C2` (stereo not drawn), the CD in assay [1] amounted to 41 nM. In addition, the IC50 in assay [2] (raw264.7) was 380 nM.

As for `C#CC12C=C(C#N)C(=O)C=C1C(C)(C)CC2` (stereo not drawn), the CD in assay [1] stood at 100 nM. Further, the IC50 in assay [2] (raw264.7) came to 200 nM.

Consider `C#CC12C=C(C#N)C(=O)C=C1c1ccccc1CC2` (stereo not drawn), for which the CD in assay [1] amounted to 150 nM.

Take `C#CC12C=C(C#N)C(=O)C=C1c1c(Br)cccc1CC2` (stereo not drawn): the CD in assay [1] was found to be 1300 nM. In addition, the IC50 in assay [2] (raw264.7) stood at 650 nM.

Consider `C#CC1(CC)C=CC(=O)C(C#N)=C1` (stereo not drawn), for which, in assay [1], the CD turned out to be 42 nM.

On to `C#CC12C=C(C#N)C(=O)C=C1CCC2` (stereo not drawn), for which, in assay [1], the CD came to 56 nM. Besides, the IC50 in assay [2] (raw264.7) came to 160 nM.

On to `C#CC1(C#C)C=CC(=O)C(C#N)=C1`, for which the CD in assay [1] was found to be 180 nM. Further, the IC50 in assay [2] (raw264.7) was determined as 210 nM.

As for `C[S+]([O-])CCCCN=C=S` (stereo not drawn) [SULFORAPHANE], the CD in assay [1] worked out at 200 nM. Also, in assay [2], the IC50 came to 400 nM.

In the case of `CC1(C)CC[C@]2(C(=O)O)CC[C@]3(C)[C@H](C(=O)C=C4[C@@]5(C)C=C(C#N)C(=O)C(C)(C)[C@@H]5CC[C@]43C)[C@@H]2C1` [BARDOXOLONE], the CD in assay [1] was determined as 2.3 nM. For the same compound, the IC50 in assay [2] (raw264.7) came out at 23 nM.

For `C#CC1(C)C=C(C#N)C(=O)c2ccccc21` (stereo not drawn), the CD in assay [1] is 220 nM.
